Sampled rows, rich in hits. Any-hit rate of the full collection: about 2.5%.
Diaphorase act = compounds boosting diaphorase resazurin reduction – biochemical, uHTS, resorufin fluorescence, counter-screen for diaphorase-coupled primary assays, primary screen. hit rate 0.005% among 190,000. activation factor at 20 µM. Diaphorase/resazurin coupled assay, 16 min; stronger effect = higher value; 1 = vehicle wells, 0 = NADH-free wells;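 active = diaphorase activity raised at least twofold by the compound at 20 µM; inactive = activation factor below 2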
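Material: Clostridium kluyveri diaphorase, purified enzyme; Quantity: enzyme 0.07 U/mL final; Medium: HEPES pH 7.4 buffer with MgCl2 and Tween 20; Dosing: single compound dose of 20 µM, 1% DMSO final; Schedule: 16 min reaction at room temperature; Measured by: red resorufin fluorescence at 544/590 nm excitation/emission.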
FLuc inhib CS = firefly luciferase enzyme inhibitors, primary screen, artefact control for luciferase-based inhibitor screens, biochemical, luminescence, ATPLite; Luciferin 4-monooxygenase (Photinus pyralis), P08659; hit rate 1.5% among 200,000; 10 min; AID 1006, 2008; inhibition, % at 10 µM;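 active = inhibition above about 50% when tested at 10 µM, limit read from the data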
FLuc stim CS = FLuc activators, initial screening, artefact control for FLuc-dependent activation tests, biochemical, ATPlite luminescence. ATPlite luciferase biochemical, 10 min; 0 = ATP-free wells, 1 = DMSO control. Luciferin 4-monooxygenase (Photinus pyralis), P08659. activation factor at 10 µM. 200,000 tested, under 10 active. AID 1027, 2008;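 active = luciferase activation factor, scaled between plate controls, of at least 2 with compound at 10 µM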
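Material: luciferase plus luciferin reagent, cell-free. Medium: PBS buffer for ATP. Also added: ATP substrate, dispensed from a 10.24 µM working solution in PBS. Doses: test compounds dosed from 2 mM stocks in 100% DMSO. Incubation: 10 min post-reagent at room temperature. Technique: light output (luminescence). Read-out basis: luminescence gain marking luciferase activators.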
PMI act satM6P = human PMI activators, high substrate, primary screen, biochemical, fluorescence intensity, near-saturating mannose 6-phosphate. Mannose-6-phosphate isomerase (Homo sapiens), P34949. coupled PMI enzyme assay, resazurin fluorescence, 20 min; stronger effect = higher value; 1 = untreated enzyme, 0 = substrate-free blank. activation factor at 20 µM. hit rate 0.34% among 190,000;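 active = activation factor of 2 or more at 20 µM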
Target sequence (P34949 whole entry, looked up): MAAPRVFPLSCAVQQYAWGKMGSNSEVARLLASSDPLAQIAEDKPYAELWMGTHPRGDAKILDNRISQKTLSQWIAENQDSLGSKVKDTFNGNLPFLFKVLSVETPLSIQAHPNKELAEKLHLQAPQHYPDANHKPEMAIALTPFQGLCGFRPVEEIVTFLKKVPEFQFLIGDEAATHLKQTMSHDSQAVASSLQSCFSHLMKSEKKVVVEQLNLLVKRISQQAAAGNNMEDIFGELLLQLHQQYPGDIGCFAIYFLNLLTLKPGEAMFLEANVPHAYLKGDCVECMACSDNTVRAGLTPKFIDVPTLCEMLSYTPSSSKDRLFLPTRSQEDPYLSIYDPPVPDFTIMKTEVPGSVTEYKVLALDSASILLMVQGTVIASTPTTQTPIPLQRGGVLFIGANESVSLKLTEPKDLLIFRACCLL
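Material: human phosphomannose isomerase with PGI, G6PDH, diaphorase coupling enzymes; amount: PMI at 15 ng/mL final; also added: Mannose-6-phosphate 1.0 mM (near-saturating) plus 0.22 mM NADP+; incubation: enzyme reaction with compound 20 min at room temperature; signal: resorufin fluorescence (Ex 544/Em 590 nm) from resazurin via diaphorase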
PMI act = activators of human PMI, primary screen, biochemical, fluorescence intensity, near-Km mannose 6-phosphate | hit rate 0.005% among 190,000 | purified human PMI, coupled resazurin fluorescence, 20 min; stronger effect = higher value; 1 = vehicle control, 0 substrate-free wells | activation factor at 20 µM;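 active = activation factor of 2 or more at 20 µM, relative to plate controls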
Diaph inh CS = diaphorase inhibitors and chemical oxidizers, primary screen, counter-screen for diaphorase-coupled primary assays, biochemical, uHTS, resorufin fluorescence; hit rate 0.69% among 190,000; diaphorase resazurin-to-resorufin fluorescence, NADH, 16 min; bacterial (C. kluyveri) enzyme, not human; inhibition, % at 20 µM;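 active = primary screen inhibition at 20 µM above a set limit, cut at about 50% in these data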;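 note: plate controls were DMSO with full reaction for no effect and wells lacking NADH for full effect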
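Benchmarks: positive control wells lacking NADH, neutral wells with DMSO only. System: bacterial diaphorase enzyme (C. kluyveri). Input: 0.14 U/mL diaphorase, enzyme working solution. Detection: resorufin fluorescence, excitation 544 nm, emission 590 nm. Times: 16-min room-temperature incubation before reading.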
* hit, by the source's call.

SMILES	Diaphorase act	FLuc inhib CS	FLuc stim CS	PMI act satM6P	PMI act	Diaph inh CS
O=C(CS(=O)(=O)c1cn(Cc2ccc(F)cc2)c2ccccc12)N1CCOCC1	0.3	-4	1	1	1	69*
COc1ccc(O)c(/C=N/Nc2nc3ccccc3[nH]2)c1	1	48	0.5	0.9	1	-1
Nc1nonc1-c1nc2ccccc2n1CC(=O)N/N=C/c1ccc(-c2cccc(C(=O)O)c2)o1	0.5	-2	1	1.2	1.1	52*
O=C(O[C@@H]1OC2COC(=O)c3cc(O)c(O)c(O)c3-c3c(cc(O)c(O)c3O)C(=O)O[C@@H]([C@H]1O)[C@@H]2O)c1cc(O)c(O)c(O)c1	0.4	1	1	0.8	0.5	62*
CCc1ccc(C2C(C#N)=C(N)SC(N)=C2C#N)s1	0.9	0	1	0.7	1.1	15
COc1ccc(-c2nsc3c(N4CCCCC4C)ncnc23)cc1 (configuration not stated)	0.9	91*	0.1	0.8	0.8	14
Cc1ccc(C(=O)/C=C/c2ccc3c(c2)OCO3)o1	0.9	80*	0.2	0.8	0.8	15
CC1=NN(c2ccccc2)C(=O)/C1=C\c1cc(C)n(-c2ccccc2)c1C	0.8	63*	0.4	0.8	0.8	20
CCn1c(C)nc2cc(C(=O)N/N=C/c3ccccc3C)ccc21	1	53*	0.5	1.1	1	0
Cc1ccc(-c2cccc(NC(=O)C3C4C=CC(C4)C3C(=O)O)c2)o1 (configuration not stated)	1	2	1	1.1	1.1	2
O=C(N/N=C/c1ccccc1)c1n[nH]c2c1CCCC2	0.9	75*	0.3	0.9	0.9	11
CCN(CC)CCNC(=O)c1ccc(CS(=O)(=O)c2ccc(Br)cc2)o1	1.1	-4	1	1.1	1.2	-13
CCCOc1ccc(C(NC(=O)CC(C)C)NC(=O)CC(C)C)cc1OC	0.9	-10	1.1	1.1	1.1	9
Cc1ccc(C(=O)NCc2ccco2)cc1S(=O)(=O)Nc1cccc(Cl)c1	1	-4	1	1.1	1	-1
Cc1ccc(C(=O)N(C)c2ccc(OCC(=O)N3c4ccc(C)cc4C4CN(C)CCC43)cc2)cc1 (configuration not stated)	0.9	88*	0.1	0.9	1	6
Cc1occc1C(=O)NNC(=S)NCc1ccccc1	1.1	-4	1	1.2	1	-7
O=C(CSc1ccc(-c2ccco2)nn1)c1cccc([N+](=O)[O-])c1	0.4	-8	1.1	1.2	1.1	63*
Cc1ccccc1NC(=S)N(CCCN1CCOCC1)Cc1ccccn1	1	-8	1.1	1	0.9	0
Cc1cc(C=C2C(=O)c3ccccc3C2=O)c(C)n1-c1ccccc1	0.9	90*	0.1	0.9	1	11
CNc1c([N+](=O)[O-])cnn1-c1cccc(Cl)n1	1.2	-5	1.1	1.1	1.1	-24
O=C(N/N=C/C(Br)=C/c1ccccc1)c1n[nH]c2c1CCC2	0.8	47	0.5	1	0.9	21
N/C(=N\OC(=O)c1ccco1)c1cccnc1	1	26	0.7	1	1	2
O=C(O)c1cccc(Cn2c(Cl)c(/C=N/NC(=O)c3ccccc3Cl)sc2=O)c1	1	1	1	0.9	0.9	-3
c1cc(-c2nc3cc(Cc4ccc5oc(-c6ccncc6)nc5c4)ccc3o2)ccn1	1	-6	1.1	1	1	2
O=C(N/N=C/c1cccnc1)c1ccc2c(c1)OCCO2	1	91*	0.1	1	1	2
CCOC(=O)c1cnc2c(N=Nc3ccccc3)c(N)nn2c1N	0.9	70*	0.3	1.1	1	7

Compound activity deposited in PubChem by Sanford-Burnham Center for Chemical Genomics.
